Source: PubChem BioAssay
Runt-CBFb FRET: Runt domain-CBFb interaction inhibition. inhibition, % at 20 µM. 220,000 compounds, 0.46% hits. Cerulean-Runt/Venus-CBFb FRET ratio 530/480, 1 h;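 active = inhibition over about 50% at 20 µM in the single-dose screen, limit read from the data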;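 note: 0% = DMSO wells and 100% = excess unlabeled CBFb competitor control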
Target sequence (Q01196 whole entry, looked up, the tested form may be a part): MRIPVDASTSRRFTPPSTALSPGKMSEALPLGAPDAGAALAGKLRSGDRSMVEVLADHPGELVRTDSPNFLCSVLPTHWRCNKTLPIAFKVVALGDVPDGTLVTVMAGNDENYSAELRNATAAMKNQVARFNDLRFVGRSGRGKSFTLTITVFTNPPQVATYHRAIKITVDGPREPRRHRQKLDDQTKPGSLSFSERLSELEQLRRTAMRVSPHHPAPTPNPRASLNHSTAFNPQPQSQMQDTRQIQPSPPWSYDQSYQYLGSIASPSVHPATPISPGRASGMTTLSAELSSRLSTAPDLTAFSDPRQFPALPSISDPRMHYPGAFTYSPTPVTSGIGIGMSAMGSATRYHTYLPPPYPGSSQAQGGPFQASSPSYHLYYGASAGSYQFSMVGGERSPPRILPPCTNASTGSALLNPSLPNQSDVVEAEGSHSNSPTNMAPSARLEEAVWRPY
Target sequence (Q13951 whole entry, looked up, the tested form may be a part): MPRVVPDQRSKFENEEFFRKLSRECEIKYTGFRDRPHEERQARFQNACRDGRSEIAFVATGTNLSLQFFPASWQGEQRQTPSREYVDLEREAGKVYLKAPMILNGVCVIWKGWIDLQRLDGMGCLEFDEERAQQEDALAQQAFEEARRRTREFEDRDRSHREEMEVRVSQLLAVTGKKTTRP
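Schedule: protein complex preformed 1 h, compound exposure 1 h, room temperature, dark; test system: Cerulean-labeled Runt domain protein; amount: 100 nM per protein; buffer or medium: Tris 50 mM pH 7.5, KCl, K2SO4, 0.01% BSA; read-out: loss of energy transfer signal; detection: FRET fluorescence; controls: 5 µM unlabeled CBFb as full-inhibition high control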
Runt-SMMHC FRET: inhibitors of human RUNX1 Runt domain binding to CBFb-SMMHC. Q01196+Q13951. Cerulean-Runt/Venus-CBFb-SMMHC FRET ratio 530/480, 1 h. inhibition, % at 20 µM. 220,000 compounds, 0.74% hits. AID 1434;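 active = mean inhibition across duplicate retests at 20 µM reaching about 50%, limit read from the data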;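 note: 0% = DMSO wells and 100% = wells with excess untagged CBFb-SMMHC; inhibitors lower the FRET ratio by blocking Runt binding to CBFb-SMMHC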
RanGTP-Imp inh: inhibitors of RanGTP-importin-beta interaction, primary screen, biochemical, FRET, CFP-Ran, YFP-importin-beta, homogeneous; cell-free CFP-Ran/YFP-importin-beta FRET ratio; inhibition, % (concentration not given with the values); 300,000 compounds, 1.1% hits;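 active = more than half of the replicate wells show a fall in the fluorescence ratio signal beyond about 16%, limit read from the data, passing the limit was not always enough; inconclusive = exactly half of the replicate wells pass the set limit; inactive = fewer than half of replicates pass the limit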;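 note: 0% = DMSO wells and 100% = Ran loaded with GDP instead of GTP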
Hck-Nef inh: human Hck-Nef kinase inhibition. AID 463187. inhibition, % at 20 µM. Recombinant Hck-YEEI plus Nef, Z-Lyte FRET kinase assay. P08631. 220,000 compounds, 0.68% hits;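 active = Hck-Nef kinase inhibition above about 50%, limit read from the data; inactive = inhibition below that limit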;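 note: 0% = DMSO with Hck plus Nef and 100% = Hck alone without Nef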
Active calls of the source: *; ? = inconclusive; . = no result given; + = active, no number. The list is not random: actives were taken first. Their share in the collection is about 1.8%.

SMILES | Runt-CBFb FRET | Runt-SMMHC FRET | RanGTP-Imp inh | Hck-Nef inh
COc1c(OC)c2[nH]c(=O)cc3c4ccccc4n(c1=O)c23 | . | . | 157* | .
CNC(=O)c1c(NC(=O)c2ccc(S(=O)(=O)N3CCCCC3C)cc2)sc2c1CCN(C)C2 (stereo unspecified) | . | . | 50* | .
O=c1cc(O)nc(-c2ccc(Cl)cc2)s1 | 1 | -6 | 2 | 6
O=C(CCS(=O)(=O)c1ccc(Cl)cc1)N1CCCc2ccccc21 | . | . | 3 | .
O=C(Cc1cccs1)NCCS(=O)(=O)N1CCN(c2cccc(Cl)c2)CC1 | . | . | 1 | .
N#C/C(=C\c1ccccc1Cl)C(=O)Nc1ccccn1 | . | . | 44* | .
Cc1ccc(Cl)cc1-c1ccc(C=Nc2ccc(N3CCOCC3)cc2)o1 | 0 | -2 | 0 | 5
O=C(O)c1ccc2c(c1)C(=O)/C(=C/c1ccccc1)C2=O | -1 | -10 | 1 | 19
C/C(=N\NC(=O)CC#N)c1ccc(Oc2ccccc2)cc1 | -1 | 1 | -1 | 20
CCN(C(=O)CN1CCc2ccccc21)c1c(N)n(Cc2ccccc2)c(=O)[nH]c1=O | 9 | 57* | 6 | 17
O=C(O)c1cc(-c2ccc(Br)s2)nc2ccccc12 | . | . | 18* | .
CCN(CC)c1ccc2cc(C(=O)Nc3ccccn3)c(=O)oc2c1 | 18 | 62* | 161* | 20
COC(=O)Cc1c(C)c2ccc(O)c(CN3CCCC(C)C3)c2oc1=O (stereo unspecified) | 98* | 112* | 22* | 75*
CCCC(=O)Nc1ccccc1NC(=O)c1ccc(OC(C)=O)cc1 | -1 | 1 | -5 | 21
CCCc1nnc(NC(=O)OCC)s1 | 0 | -2 | -1 | -4
CN1C(=O)/C(=C/c2ccc3c(c2)OCO3)N=C1c1ccccc1 | 1 | 15 | 17* | 4
c1ccc(N2N=C(c3cccs3)CC2c2ccco2)cc1 (stereo unspecified) | 32 | 82* | 1 | 35
CCN(CC)c1ccc2cc(NC(=O)CCC(=O)O)c(=O)oc2c1 | 18 | 63* | 136* | 17
COc1ccc(C2C(C(=O)c3cccs3)=C(O)C(=O)N2c2nncs2)cc1 (stereo unspecified) | 49 | 103* | -22 | 1
Cc1ccc(NC(=O)CCS(=O)(=O)c2cc3[nH]c(=O)c(=O)[nH]c3cc2C)cc1 | . | . | 2 | .
COc1ccccc1CNC(=O)CCN1C(=O)c2ccccc2C1=O | . | . | 0 | .
CC1(C)CC(=O)C2=C(C1)N(CCN1CCOCC1)C1=C(C(=O)CC(C)(C)C1)C2c1ccc(Cl)cc1 | 77* | 88* | 127* | 50
COc1cc(/C=C2\SC(c3ccc(C)cc3)=NC2=O)cc(OC)c1O | 22 | 40 | -2 | 2
CC(=O)Nc1ccc(NC(=O)Nc2ccc3c(c2)N(C)C(=O)CS3)cc1 | -1 | -4 | -4 | 18
COCCCNC(=O)c1cc2c(=O)n3cc(C)ccc3nc2nc1NCC1CCCO1 (stereo unspecified) | 19 | 60* | 173* | 193*
SMILES | Runt-CBFb FRET | Runt-SMMHC FRET | RanGTP-Imp inh | Hck-Nef inh
Oc1ccc(-c2nc3ccccc3s2)cc1 | -1 | 3 | 6 | 47
c1ccc2c(N3CCCCC3)nc(N3CCCCC3)nc2c1 | -1 | -7 | 6 | 8
Cc1cccc(S(=O)(=O)c2c(N)n(/N=C/c3ccccc3)c3nc4ccccc4nc23)c1 | 1 | 2 | 1 | 15
CCCCn1c(=O)nc2n(-c3ccccc3C)c3ccccc3cc-2c1=O | 4 | 82* | 130* | 33
Cc1ccccc1CSc1nnc([C@@H]2CCCN2)o1 | -1 | -3 | -5 | 8
CC1(C)Cc2c(sc3ncn4c(=S)[nH]nc4c23)CO1 | 46 | 60* | 2 | 11
CCOc1ccc(CCNC(=O)COC(=O)COc2ccc(Br)cc2)cc1OCC | . | . | -3 | .
COc1ccccc1-c1c(C#N)c(N)nc2c1CCc1ccccc1-2 | 10 | 20 | 20* | 47
O=c1[nH]c2c(=O)[nH]cnc2nc1-c1ccccc1 | . | . | 47* | .
Cc1cc(/C=N/NC(N)=S)c(O)c(/C=N/NC(N)=S)c1 | -137 | 43 | 60* | -43
CC(=O)Nc1nn(C)c2nc3ccc(C)cc3cc12 | . | . | 8 | .
Cc1nc(N)sc1-c1csc(Nc2cccc(O)c2)n1 | . | . | -3 | .
Cc1ccc(CNC(=O)CN(C)S(=O)(=O)c2ccc(F)cc2)cc1 | . | . | -1 | .
Cc1ccc(C(=O)N2N=C(c3cccc(NS(C)(=O)=O)c3)CC2c2cccs2)cc1 (stereo unspecified) | . | . | 3 | .
CC(C)CCn1c(SCC(=O)NC2CC2)nc2cc(Cl)ccc2c1=O | . | . | -1 | .
CCOC(=O)CC(=O)CSc1nc2c(c(C)c1C#N)CCC2 | 11 | 13 | 24* | 1
O=c1c(/C=C(\O)c2ccc(F)cc2)nc2ccccc2n1-c1ccccc1 | 0 | 8 | 77* | -1
CCOC(=O)/C(C#N)=C1\Nc2ccccc2N=C1N(CC(C)C)CC(C)C | 28 | -19 | 30* | -1
CCn1c(=N)c(C(N)=O)cc2c(=O)n3cccc(C)c3nc21 | . | . | . | +
O=C(Nc1cccc(S(=O)(=O)N2CCCCC2)c1)C1CC(=O)N(Cc2ccco2)C1 (stereo unspecified) | 1 | -3 | 40* | 15
CC1(OC(=O)c2cccs2)C(=O)C=C2C=C(c3ccsc3)OC=C2C1=O (stereo unspecified) | . | . | -8 | .
C#CCOc1c(Cl)cc(C2C3=C(CCCC3=O)N(CC(=O)O)C3=C2C(=O)CCC3)cc1OC | . | . | 127* | .
CC(C)Oc1ccc(N2CC(C(=O)Nc3ccccc3C(=O)NC3CC3)CC2=O)cc1 (stereo unspecified) | . | . | -1 | .
COC(=O)c1cc(-c2ccccc2)n[nH]1 | 2 | 2 | -3 | 7
Cc1cc(C)nc(N(C#N)Cc2cccc(Cl)c2)n1 | 0 | -1 | 51* | 20
SMILES | Runt-CBFb FRET | Runt-SMMHC FRET | RanGTP-Imp inh | Hck-Nef inh
Cc1ccc(S(=O)(=O)NNc2ccccc2)cc1 | 40 | 68* | -3 | -3
COCCCNC(=O)c1c(N)n(-c2cccc(S(N)(=O)=O)c2)c2nc3ccccc3nc12 | 92* | 62* | 104* | 64*
CC(C)c1nc(C(=O)N2CCCC(N3CCN(c4cccc(Cl)c4)CC3)C2)cs1 (stereo unspecified) | . | . | 1 | .
O=C(Nc1cccc(C(=O)N2CCOCC2)c1)c1ccccc1Cl | . | . | 0 | .
CN(C)CCCN(Cc1ccccc1)C(=S)Nc1ccc(OC(F)F)cc1 | -1 | 3 | 18* | 0
CCCCn1c(NC(=O)c2ccco2)c(S(=O)(=O)c2ccc(C)cc2)c2nc3ccccc3nc21 | 4 | 46 | 49* | 49
O=C(NCc1cccs1)C1CCCN(c2ncccn2)C1 (stereo unspecified) | 0 | -3 | -2 | 0
O=c1c2ccccc2nc(/C=C/c2ccc(Br)cc2)n1CCO | . | . | 3 | .
